Active and inactive are the calls of the source.
Experiments:
Listeria monocytogenes = assay: Antibacterial activity against Listeria monocytogenes 19111 assessed as inhibition of bacterial growth incubated for 18 to 20 hrs by CLSI protocol based broth microdilution method; format: functional; details: time 18-20 hrs
In short: (§1)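 Enterococci and L. monocytogenes were diluted from a 0.5 McFarland suspension in TSB. They were incubated with serial dilutions of test agent in broth microdilution, and the MIC was recorded.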

Staphylococcus aureus [1] = assay: Antibacterial activity against methicillin resistant Staphylococcus aureus 384 assessed as inhibition of bacterial growth incubated for 18 to 20 hrs by CLSI protocol based broth microdilution method; format: functional; details: time 18-20 hrs
In short: (§2)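 Broth microdilution against staphylococcal clinical isolates. Each strain was prepared as a 0.5 McFarland suspension and diluted in cation-adjusted Mueller Hinton broth to ~5 × 10^5 CFU mL−1. Serial dilutions of test agents in DMSO stock were incubated with the bacteria, and the MIC was recorded.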

Staphylococcus aureus [2] = assay: Antibacterial activity against vancomycin resistant Staphylococcus aureus 12 assessed as inhibition of bacterial growth incubated for 18 to 20 hrs by CLSI protocol based broth microdilution method; format: functional; details: time 18-20 hrs; in short: as §2
Staphylococcus aureus [3] = assay: Antibacterial activity against vancomycin resistant Staphylococcus aureus 10 assessed as inhibition of bacterial growth incubated for 18 to 20 hrs by CLSI protocol based broth microdilution method; format: functional; details: time 18-20 hrs; in short: as §2
Enterococcus faecium = assay: Antibacterial activity against Enterococcus faecium 700221 assessed as inhibition of bacterial growth incubated for 18 to 20 hrs by CLSI protocol based broth microdilution method; format: functional; details: time 18-20 hrs; in short: as §1
Staphylococcus aureus [4] = assay: Antibacterial activity against methicillin sensitive Staphylococcus aureus 107 assessed as inhibition of bacterial growth incubated for 18 to 20 hrs by CLSI protocol based broth microdilution method; format: functional; details: time 18-20 hrs; in short: as §2
Staphylococcus aureus [5] = assay: Antibacterial activity against methicillin resistant Staphylococcus aureus 119 assessed as inhibition of bacterial growth incubated for 18 to 20 hrs by CLSI protocol based broth microdilution method; format: functional; details: time 18-20 hrs; in short: as §2
Staphylococcus aureus [6] = assay: Antibacterial activity against methicillin resistant Staphylococcus aureus NRS384 USA300 assessed as inhibition of bacterial growth incubated for 18 to 20 hrs by CLSI protocol based broth microdilution method; format: functional; details: time 18-20 hrs, read-out: MIC; in short: as §2
Staphylococcus aureus [7] = assay: Antibacterial activity against methicillin resistant Staphylococcus aureus NRS384 USA300 infected in Balb/c mouse model of skin infection assessed as reduction in bacterial burden in spleen administered topically twice daily for three consecutive days from day 4 to 6 and measured 24 hrs post last dose; format: functional; details: route top; time 4 day
In short: (§3)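 Mice were anesthetized with 2,2,2-tribromoethanol and injected subcutaneously with 100 μL containing 2 × 10^9 CFU MRSA USA300 in 0.5% HPMC in saline. Topical treatment used a petroleum jelly vehicle, with a fusidic acid positive control. Lesions were photographed 24 h after the last dose. A ~1.5 cm2 skin patch (homogenized in 1 mL saline) and the spleen (in 0.5 mL) were serially diluted and plated on MSA at 37 °C overnight for CFU.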

Staphylococcus aureus [8] = assay: Induction of drug resistance in methicillin resistant Staphylococcus aureus NRS384 USA300 assessed as fold change in MIC measured from passage 5 to 14 by broth microdilution method; format: functional
In short: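 Multi-step resistance in MRSA USA300 over 14 consecutive passages, with rifampicin as the control antibiotic. The MIC was determined by broth microdilution at each passage. Resistance was defined as a greater than four-fold rise over the initial MIC.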

Streptococcus pneumoniae = assay: Antibacterial activity against Streptococcus pneumoniae 51916 assessed as inhibition of bacterial growth incubated for 18 to 20 hrs by CLSI protocol based broth microdilution method; format: functional; details: time 18-20 hrs
In short: (§4)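 Streptococci were diluted from a 0.5 McFarland suspension in cation-adjusted Mueller Hinton broth with 5% lysed horse blood. They were incubated with serial dilutions of test agent in broth microdilution, and the MIC was recorded.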

Staphylococcus aureus [9] = assay: Antibacterial activity against methicillin sensitive Staphylococcus aureus 6538 assessed as inhibition of bacterial growth incubated for 18 to 20 hrs by CLSI protocol based broth microdilution method; format: functional; details: time 18-20 hrs; in short: as §2
Staphylococcus aureus [10] = assay: Antibacterial activity against methicillin sensitive Staphylococcus aureus 107 assessed as inhibition of bacterial growth at 0.5 ug/ml incubated for 18 to 20 hrs by CLSI protocol based broth microdilution method; format: functional, organism-based; details: dose 0.5 µg/ml, time 18-20 hrs
In short: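 Staphylococcal and E. coli strains were diluted from a 0.5 McFarland suspension in cation-adjusted Mueller Hinton broth to ~5 × 10^5 CFU mL−1. They were incubated with serial dilutions of test agent in broth microdilution, and the MIC was recorded.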

[11] = Hemolytic activity in rabbit erythrocytes at 32 to 64 ug/ml incubated for 30 mins by absorbance based assay; format: toxicity, cell-based, Oryctolagus cuniculus; details: erythrocyte, 0.5 h, dose 32-64 µg/ml
In short: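 Rabbit erythrocytes were washed three times in PBS pH 7.4 and adjusted to A540 0.8. They were mixed 1:1 with compound (final 16, 32, 64 μg mL−1) for 30 min at 37 °C. After centrifugation at 13 000 × g for 5 min, supernatant A540 was read as % of 1% Triton X-100 complete hemolysis. PBS served as negative control. Each concentration was run twice.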

Streptococcus pyogenes = assay: Antibacterial activity against Streptococcus pyogenes MGAS 9882 assessed as inhibition of bacterial growth incubated for 18 to 20 hrs by CLSI protocol based broth microdilution method; format: functional; details: time 18-20 hrs; in short: as §4
Staphylococcus aureus [12] = assay: Antibacterial activity against vancomycin resistant Staphylococcus aureus 12 assessed as inhibition of bacterial growth at 0.5 ug/ml incubated for 18 to 20 hrs by CLSI protocol based broth microdilution method; format: functional, organism-based; details: dose 0.5 µg/ml, time 18-20 hrs
Staphylococcus aureus [13] = assay: Antibacterial activity against methicillin resistant Staphylococcus aureus NRS384 USA300 infected in Balb/c mouse model of skin infection assessed as reduction in inflammation administered topically twice daily for three consecutive days from day 4 to 6 and measured 24 hrs post last dose; format: functional, organism-based; details: route top, time 4.0 day; in short: as §3
Staphylococcus aureus [14] = assay: Antibacterial activity against methicillin resistant Staphylococcus aureus 385 assessed as inhibition of bacterial growth at 0.5 ug/ml incubated for 18 to 20 hrs by CLSI protocol based broth microdilution method; format: functional, organism-based; details: dose 0.5 µg/ml, time 18-20 hrs

C/C(=N\NC(=N)N)c1ccc(NC(=O)Nc2ccc(C#Cc3ccccc3)cc2)cc1
active: Activity (Staphylococcus aureus [10]) | Activity (Staphylococcus aureus [12]) | Activity (Staphylococcus aureus [13]) | Activity (Staphylococcus aureus [14])
>1 log10CFU/ml: Activity (Staphylococcus aureus [7])
0.5 mg/L: MIC (Listeria monocytogenes) | MIC (Staphylococcus aureus [1]) | MIC (Staphylococcus aureus [2]) | MIC (Staphylococcus aureus [3]) | MIC (Enterococcus faecium) | MIC (Staphylococcus aureus [4]) | MIC (Staphylococcus aureus [5]) | MIC (Staphylococcus aureus [6]) | MIC (Streptococcus pneumoniae) | MIC (Staphylococcus aureus [9]) | MIC (Streptococcus pyogenes)
Toxic: Activity [11]
1: fold change (FC) (Staphylococcus aureus [8])

— ChEMBL document CHEMBL5230171, “Expanding the structure-activity relationships of alkynyl diphenylurea scaffold as promising antibacterial agents” (RSC Med Chem, 2023)
